ChEMBL document CHEMBL1149142, “Synthesis, biological activity and molecular modeling of 6-benzylthioinosine analogues as subversive substrates of Toxoplasma gondii adenosine kinase” (2004)

What was measured:
[1] = Effect of compound on percent survival of human fibroblast cells in culture was determined at 25 uM; type: functional; settings: read-out: Survival
Outline: (§1)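 Uninfected human foreskin fibroblast monolayers (≤30 passages) in RPMI 1640 are attached for at least 24 h at 37 °C in 5% CO2. Compound is added at the same concentrations as in the parasite assay and incubated 48 h. MTT is added for 4 h, formazan is dissolved in DMSO, and absorbance is read at 540 nm; at least triplicates.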

Toxoplasma gondii [2] = experiment: Effect of compound on percent survival of wild type (RH) strain of Toxoplasma gondii grown in human fibroblast cells at 50 uM; type: functional
Outline: (§2)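 Human foreskin fibroblast monolayers (≤30 passages) in RPMI 1640 are infected with tachyzoites at one parasite per cell in 3% FBS for 1 h, then washed, with FBS kept at 10%. Compound is added in 50% ethanol stock (2.5% ethanol final) and incubated 18 h. Medium is replaced with drug-free [5,6-3H]uracil (2 μCi/mL) for 6 h. TCA-precipitable radioactivity is counted; at least triplicates.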

[3] = Effect of compound on percent survival of human fibroblast cells in culture was determined at 10 uM; type: functional; settings: read-out: Survival; outline: as §1
[4] = Effect of compound on percent survival of human fibroblast cells in culture was determined at 50 uM; type: functional; settings: read-out: Survival; outline: as §1
Toxoplasma gondii [5] = experiment: Effect of compound on percent survival of wild type (RH) strain of Toxoplasma gondii grown in human fibroblast cells at 25 uM; type: functional; outline: as §2
[6] = Effect of compound on percent survival of human fibroblast cells in culture was determined at 0 uM; type: functional; outline: as §1
Toxoplasma gondii [7] = experiment: Effect of compound on percent survival of adenosine kinase deficient strain of Toxoplasma gondii (TgAKe-3) grown in human fibroblast cells at 25 uM; type: functional; outline: as §2
Toxoplasma gondii [8] = experiment: Effect of compound on percent survival of adenosine kinase deficient strain of Toxoplasma gondii (TgAKe-3) grown in human fibroblast cells at 0 uM; type: functional; outline: as §2
[9] = Effect of compound on percent survival of human fibroblast cells in culture was determined at 5 uM; type: functional; settings: read-out: Survival; outline: as §1
Toxoplasma gondii [10] = experiment: Effect of compound on percent survival of wild type (RH) strain of Toxoplasma gondii grown in human fibroblast cells at 10 uM; type: functional; outline: as §2
Toxoplasma gondii [11] = experiment: Effect of compound on percent survival of adenosine kinase deficient strain of Toxoplasma gondii (TgAKe-3) grown in human fibroblast cells at 10 uM; type: functional; outline: as §2
Toxoplasma gondii [12] = experiment: Effect of compound on percent survival of adenosine kinase deficient strain of Toxoplasma gondii (TgAKe-3) grown in human fibroblast cells at 50 uM; type: functional; outline: as §2
Toxoplasma gondii [13] = experiment: Effect of compound on percent survival of adenosine kinase deficient strain of Toxoplasma gondii (TgAKe-3) grown in human fibroblast cells at 5 uM; type: functional; outline: as §2
Toxoplasma gondii [14] = experiment: Effect of compound on percent survival of wild type (RH) strain of Toxoplasma gondii grown in human fibroblast cells at 0 uM; type: functional; outline: as §2
Toxoplasma gondii [15] = experiment: Effect of compound on percent survival of wild type (RH) strain of Toxoplasma gondii grown in human fibroblast cells at 5 uM; type: functional; outline: as §2
[16] = substrate: CC(C)(C)c1ccc(CSc2ncnc3c2ncn3[C@@H]2O[C@H](CO)[C@@H](O)[C@H]2O)cc1; experiment: (§3) Binding affinity at Toxoplasma gondii adenosine kinase.
Outline: (§4)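 Purified recombinant T. gondii adenosine kinase was expressed in E. coli BL21(DE3)pLysS and purified on two Q-Sepharose columns. The assay contained 50 mM Tris-Cl pH 7.4, 2.5 mM ATP, 5 mM MgCl2, 5 mM creatine phosphate, creatine kinase and 5 μM [8-14C]adenosine, with varied analogue concentrations. Incubation was at 37 °C, stopped by boiling. [14C]AMP was resolved by TLC. Apparent Ki from Dixon plots was taken as apparent Km.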

[17] = substrate: O=[N+]([O-])c1ccc(CSc2ncnc3c2ncn3[C@@H]2O[C@H](CO)[C@@H](O)[C@H]2O)cc1; experiment: as §3; outline: as §4
[18] = substrate: Cc1ccccc1CSc1ncnc2c1ncn2[C@@H]1O[C@H](CO)[C@@H](O)[C@H]1O; experiment: as §3; outline: as §4
[19] = substrate: OC[C@H]1O[C@@H](n2cnc3c(SCc4ccc(F)cc4)ncnc32)[C@H](O)[C@@H]1O; experiment: as §3; outline: as §4
[20] = substrate: OC[C@H]1O[C@@H](n2cnc3c(SCc4ccc(Br)cc4)ncnc32)[C@H](O)[C@@H]1O; experiment: as §3; outline: as §4
[21] = substrate: OC[C@H]1O[C@@H](n2cnc3c(SCc4ccccc4Cl)ncnc32)[C@H](O)[C@@H]1O; experiment: as §3; outline: as §4
[22] = substrate: OC[C@H]1O[C@@H](n2cnc3c(SCc4ccc(OC(F)(F)F)cc4)ncnc32)[C@H](O)[C@@H]1O; experiment: as §3; outline: as §4
[23] = substrate: Cc1ccc(CSc2ncnc3c2ncn3[C@@H]2O[C@H](CO)[C@@H](O)[C@H]2O)cc1; experiment: as §3; outline: as §4
[24] = substrate: OC[C@H]1O[C@@H](n2cnc3c(SCc4ccc(Cl)cc4)ncnc32)[C@H](O)[C@@H]1O; experiment: as §3; outline: as §4
[25] = substrate: Nc1ncnc2c1ncn2[C@@H]1O[C@H](CO)[C@@H](O)[C@H]1O; experiment: as §3; outline: as §4
[26] = substrate: N#Cc1ccc(CSc2ncnc3c2ncn3[C@@H]2O[C@H](CO)[C@@H](O)[C@H]2O)cc1; experiment: as §3; outline: as §4
[27] = substrate: OC[C@H]1O[C@@H](n2cnc3c(SCc4cccc(C(F)(F)F)c4)ncnc32)[C@H](O)[C@@H]1O; experiment: as §3; outline: as §4
[28] = substrate: Cc1cc(C)c(CSc2ncnc3c2ncn3[C@@H]2O[C@H](CO)[C@@H](O)[C@H]2O)c(C)c1; experiment: as §3; outline: as §4
[29] = substrate: OC[C@H]1O[C@@H](n2cnc3c(SCc4ccc(Cl)c(Cl)c4)ncnc32)[C@H](O)[C@@H]1O; experiment: as §3; outline: as §4
[30] = substrate: COc1ccc(CSc2ncnc3c2ncn3[C@@H]2O[C@H](CO)[C@@H](O)[C@H]2O)cc1; experiment: as §3; outline: as §4
[31] = substrate: COC(=O)c1ccc(CSc2ncnc3c2ncn3[C@@H]2O[C@H](CO)[C@@H](O)[C@H]2O)cc1; experiment: as §3; outline: as §4
[32] = substrate: O=[N+]([O-])c1cccc(CSc2ncnc3c2ncn3[C@@H]2O[C@H](CO)[C@@H](O)[C@H]2O)c1; experiment: as §3; outline: as §4
[33] = substrate: OC[C@H]1O[C@@H](n2cnc3c(SCc4c(F)cccc4Cl)ncnc32)[C@H](O)[C@@H]1O; experiment: as §3; outline: as §4
[34] = substrate: OC[C@H]1O[C@@H](n2cnc3c(SCc4ccccc4)ncnc32)[C@H](O)[C@@H]1O; experiment: as §3; outline: as §4
[35] = substrate: OC[C@H]1O[C@@H](n2cnc3c(SCc4ccc(Cl)cc4Cl)ncnc32)[C@H](O)[C@@H]1O; experiment: as §3; outline: as §4
[36] = substrate: Cc1cccc(CSc2ncnc3c2ncn3[C@@H]2O[C@H](CO)[C@@H](O)[C@H]2O)c1; experiment: as §3; outline: as §4

## CC(C)(C)c1ccc(CSc2ncnc3c2ncn3[C@@H]2O[C@H](CO)[C@@H](O)[C@H]2O)cc1
[1]
  viability at 25 µM: 100%
Toxoplasma gondii [2]
  survival at 50 µM: 12.2%
[3]
  viability at 10 µM: 100%
[4]
  viability at 50 µM: 99.7%
Toxoplasma gondii [5]
  survival at 25 µM: 47.2%
[6]
  Survival: 100%
Toxoplasma gondii [7]
  survival at 25 µM: 100%
Toxoplasma gondii [8]
  Survival: 100%
[9]
  viability at 5 µM: 97.4%
Toxoplasma gondii [10]
  survival at 10 µM: 71.7%
Toxoplasma gondii [11]
  survival at 10 µM: 100%
Toxoplasma gondii [12]
  survival at 50 µM: 100%
Toxoplasma gondii [13]
  survival at 5 µM: 100%
Toxoplasma gondii [14]
  Survival: 100%
Toxoplasma gondii [15]
  survival at 5 µM: 83.3%

## Nc1ccc(S(=O)(=O)Nc2ncccn2)cc1 [SULFADIAZINE]
[1]
  viability at 25 µM: 99.8%
Toxoplasma gondii [2]
  survival at 50 µM: 46.6%
[3]
  viability at 10 µM: 99.7%
[4]
  viability at 50 µM: 100%
Toxoplasma gondii [5]
  survival at 25 µM: 59.2%
[6]
  Survival: 100%
[9]
  viability at 5 µM: 98.2%
Toxoplasma gondii [10]
  survival at 10 µM: 64.5%
Toxoplasma gondii [14]
  Survival: 100%
Toxoplasma gondii [15]
  survival at 5 µM: 75.7%

## CCc1nc(N)nc(N)c1-c1ccc(Cl)cc1 [PYRIMETHAMINE]
[1]
  viability at 25 µM: 100%
Toxoplasma gondii [2]
  survival at 50 µM: 6.9%
[3]
  viability at 10 µM: 98.8%
[4]
  viability at 50 µM: 100%
Toxoplasma gondii [5]
  survival at 25 µM: 11.8%
[6]
  Survival: 100%
[9]
  viability at 5 µM: 100%
Toxoplasma gondii [10]
  survival at 10 µM: 36.3%
Toxoplasma gondii [14]
  Survival: 100%
Toxoplasma gondii [15]
  survival at 5 µM: 53.8%

## OC[C@H]1O[C@@H](n2cnc3c(SCc4ccc(OC(F)(F)F)cc4)ncnc32)[C@H](O)[C@@H]1O
[1]
  viability at 25 µM: 97.4%
Toxoplasma gondii [2]
  survival at 50 µM: 44%
[3]
  viability at 10 µM: 99.9%
[4]
  viability at 50 µM: 98.6%
Toxoplasma gondii [5]
  survival at 25 µM: 54.5%
[6]
  Survival: 100%
Toxoplasma gondii [7]
  survival at 25 µM: 97.6%
Toxoplasma gondii [8]
  Survival: 100%
[9]
  viability at 5 µM: 100%
Toxoplasma gondii [10]
  survival at 10 µM: 64.9%
Toxoplasma gondii [11]
  survival at 10 µM: 100%
Toxoplasma gondii [12]
  survival at 50 µM: 95.1%
Toxoplasma gondii [13]
  survival at 5 µM: 100%
Toxoplasma gondii [14]
  Survival: 100%
Toxoplasma gondii [15]
  survival at 5 µM: 93.1%

## OC[C@H]1O[C@@H](n2cnc3c(SCc4ccc(Cl)cc4Cl)ncnc32)[C@H](O)[C@@H]1O
[1]
  viability at 25 µM: 94%
Toxoplasma gondii [2]
  survival at 50 µM: 0%
[3]
  viability at 10 µM: 99.2%
[4]
  viability at 50 µM: 99.5%
Toxoplasma gondii [5]
  survival at 25 µM: 34.5%
[6]
  Survival: 100%
Toxoplasma gondii [7]
  survival at 25 µM: 100%
Toxoplasma gondii [8]
  Survival: 100%
[9]
  viability at 5 µM: 98.1%
Toxoplasma gondii [10]
  survival at 10 µM: 79.1%
Toxoplasma gondii [11]
  survival at 10 µM: 100%
Toxoplasma gondii [12]
  survival at 50 µM: 100%
Toxoplasma gondii [13]
  survival at 5 µM: 100%
Toxoplasma gondii [14]
  Survival: 100%
Toxoplasma gondii [15]
  survival at 5 µM: 94.8%

B1: Adenosine kinase (Toxoplasma gondii), Q9TVW2 (protein)
chain: MAVDSSNSATGPMRVFAIGNPILDLVAEVPSSFLDEFFLKRGDATLATPEQMRIYSTLDQFNPTSLPGGSALNSVRVVQKLLRKPGSAGYMGAIGDDPRGQVLKELCDKEGLATRFMVAPGQSTGVCAVLINEKERTLCTHLGACGSFRLPEDWTTFASGALIFYATAYTLTATPKNALEVAGYAHGIPNAIFTLNLSAPFCVELYKDAMQSLLLHTNILFGNEEEFAHLAKVHNLVAAEKTALSTANKEHAVEVCTGALRLLTAGQNTGATKLVVMTRGHNPVIAAEQTADGTVVVHEVGVPVVAAEKIVDTNGAGDAFVGGFLYALSQGKTVKQCIMCGNACAQDVIQHVGFSLSFTSLPC
[16]
  Km: 113 µM
[17]
  Km: 1.1 µM
[18]
  Km: 1.5 µM
[19]
  Km: 1.2 µM
[20]
  Km: 7.5 µM
[21]
  Km: 1.4 µM
[22]
  Km: 141 µM
[23]
  Km: 3.3 µM
[24]
  Km: 2.1 µM
[25]
  Km: 2.4 µM
[26]
  Km: 0.9 µM
[27]
  Km: 2.9 µM
[28]
  Km: 150 µM
[29]
  Km: 2.5 µM
[30]
  Km: 2.6 µM
[31]
  Km: 96.1 µM
[32]
  Km: 3 µM
[33]
  Km: 37.7 µM
[34]
  Km: 2.4 µM
[35]
  Km: 0.7 µM
[36]
  Km: 1.3 µM
